# pIC50: −log10 of the molar value.
# Biological target: T1, Falcipain 2 (Plasmodium falciparum, UniProt Q9N6S8)
# T1 sequence (Q9N6S8 whole entry): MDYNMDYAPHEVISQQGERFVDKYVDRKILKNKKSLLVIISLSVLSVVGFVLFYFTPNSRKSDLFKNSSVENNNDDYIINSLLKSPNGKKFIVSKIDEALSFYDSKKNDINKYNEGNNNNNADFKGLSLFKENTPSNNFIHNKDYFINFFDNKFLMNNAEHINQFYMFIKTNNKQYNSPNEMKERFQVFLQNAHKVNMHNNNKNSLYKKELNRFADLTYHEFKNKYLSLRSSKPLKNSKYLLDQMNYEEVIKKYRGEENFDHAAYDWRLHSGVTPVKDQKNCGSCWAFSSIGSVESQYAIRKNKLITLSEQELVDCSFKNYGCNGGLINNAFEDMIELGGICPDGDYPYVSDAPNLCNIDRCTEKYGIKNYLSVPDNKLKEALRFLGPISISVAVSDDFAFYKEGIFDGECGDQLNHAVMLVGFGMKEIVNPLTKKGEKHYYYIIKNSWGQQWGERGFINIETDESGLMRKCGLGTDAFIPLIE
# Test: Inhibition of falcipain activity
# Outline: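 Soluble parasite extract containing falcipain (30 nM) preincubated 30 min at room temperature with compound (100× DMSO stocks) and 10 mM DTT in 0.1 M sodium acetate, pH 5.5. Z-Phe-Arg-AMC then added to 50 μM final. Fluorescence (ex 380, em 460 nm) followed continuously for 30 min. Rates compared with DMSO controls. Multiple concentrations tested in duplicate or triplicate; IC50 extrapolated from % control activity curves.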
row,pIC50,SMILES
1,5.00,"O=C1CC(c2ccc(Cl)cc2Cl)CC2=Nc3ccc(F)cc3SC12 (centres undefined) [2-(2,4-Dichloro-phenyl)-7-fluoro-2,3-dihydro-1H,10H-phenothiazin-4-one]"
2,5.30,"COc1ccc(C2CC(=O)C3C(=Nc4ccc(F)cc4S3(=O)=O)C2)cc1OC (centres undefined) [2-(3,4-Dimethoxy-phenyl)-7-fluoro-5,5-dioxo-2,3,5,10-tetrahydro-1H-5lambda*6*-phenothiazin-4-one]"
3,5.30,"O=C1CC(c2ccc(Cl)cc2)CC2=Nc3ccc(F)cc3S(=O)(=O)C12 (centres undefined) [2-(4-Chloro-phenyl)-7-fluoro-5,5-dioxo-2,3,5,10-tetrahydro-1H-5lambda*6*-phenothiazin-4-one]"
4,5.40,"COc1cccc(C2CC(=O)C3C(=Nc4ccc(Cl)cc4S3(=O)=O)C2)c1OC (centres undefined) [7-Chloro-2-(2,3-dimethoxy-phenyl)-5,5-dioxo-2,3,5,10-tetrahydro-1H-5lambda*6*-phenothiazin-4-one]"
5,5.00,"O=C1CC(c2ccc(Cl)cc2Cl)CC2=Nc3ccc(Cl)cc3SC12 (centres undefined) [7-Chloro-2-(2,4-dichloro-phenyl)-2,3-dihydro-1H,10H-phenothiazin-4-one]"
6,4.52,"O=C1CC(c2ccc(Cl)cc2Cl)CC2=Nc3ccc(Cl)cc3S(=O)(=O)C12 (centres undefined) [7-Chloro-2-(2,4-dichloro-phenyl)-5,5-dioxo-2,3,5,10-tetrahydro-1H-5lambda*6*-phenothiazin-4-one]"
7,5.40,"O=C1CC(c2ccc(Cl)cc2)CC2=Nc3ccc(Cl)cc3S(=O)(=O)C12 (centres undefined) [7-Chloro-2-(4-chloro-phenyl)-5,5-dioxo-2,3,5,10-tetrahydro-1H-5lambda*6*-phenothiazin-4-one]"
8,4.52,"COc1ccc(C2CC(=O)C3C(=Nc4ccc(Cl)cc4S3(=O)=O)C2)cc1 (centres undefined) [7-Chloro-2-(4-methoxy-phenyl)-5,5-dioxo-2,3,5,10-tetrahydro-1H-5lambda*6*-phenothiazin-4-one]"
9,5.40,"O=C1CC(c2ccccc2)CC2=Nc3ccc(Cl)cc3S(=O)(=O)C12 (centres undefined) [7-Chloro-5,5-dioxo-2-phenyl-2,3,5,10-tetrahydro-1H-5lambda*6*-phenothiazin-4-one]"
10,5.30,"COc1cccc(C2CC(=O)C3C(=Nc4ccc(F)cc4S3(=O)=O)C2)c1 (centres undefined) [7-Fluoro-2-(3-methoxy-phenyl)-5,5-dioxo-2,3,5,10-tetrahydro-1H-5lambda*6*-phenothiazin-4-one]"

# The remaining lines, values behind:
row,SMILES,pIC50
1,"COc1cccc(C2CC(=O)C3Sc4cc(F)ccc4N=C3C2)c1OC (centres undefined) [2-(2,3-Dimethoxy-phenyl)-7-fluoro-2,3-dihydro-1H,10H-phenothiazin-4-one]",4.70
2,"COc1ccc(C2CC(=O)C3Sc4cc(F)ccc4N=C3C2)cc1OC (centres undefined) [2-(3,4-Dimethoxy-phenyl)-7-fluoro-2,3-dihydro-1H,10H-phenothiazin-4-one]",4.70
3,"O=C1CC(c2ccc(Cl)cc2)CC2=Nc3ccc(F)cc3SC12 (centres undefined) [2-(4-Chloro-phenyl)-7-fluoro-2,3-dihydro-1H,10H-phenothiazin-4-one]",5.30
4,"CC1(C)CC(=O)C2Sc3cc(Cl)ccc3N=C2C1 (centres undefined) [7-Chloro-2,2-dimethyl-2,3-dihydro-1H,10H-phenothiazin-4-one]",4.52
5,"CC1(C)CC(=O)C2C(=Nc3ccc(Cl)cc3S2(=O)=O)C1 (centres undefined) [7-Chloro-2,2-dimethyl-5,5-dioxo-2,3,5,10-tetrahydro-1H-5lambda*6*-phenothiazin-4-one]",5.30
6,"COc1cccc(C2CC(=O)C3Sc4cc(Cl)ccc4N=C3C2)c1OC (centres undefined) [7-Chloro-2-(2,3-dimethoxy-phenyl)-2,3-dihydro-1H,10H-phenothiazin-4-one]",5.00
7,"COc1ccc(C2CC(=O)C3Sc4cc(Cl)ccc4N=C3C2)cc1OC (centres undefined) [7-Chloro-2-(3,4-dimethoxy-phenyl)-2,3-dihydro-1H,10H-phenothiazin-4-one]",4.52
8,"COc1cccc(C2CC(=O)C3Sc4cc(Cl)ccc4N=C3C2)c1 (centres undefined) [7-Chloro-2-(3-methoxy-phenyl)-2,3-dihydro-1H,10H-phenothiazin-4-one]",4.70
9,"O=C1CC(c2ccc(Cl)cc2)CC2=Nc3ccc(Cl)cc3SC12 (centres undefined) [7-Chloro-2-(4-chloro-phenyl)-2,3-dihydro-1H,10H-phenothiazin-4-one]",5.40
10,"COc1ccc(C2CC(=O)C3Sc4cc(Cl)ccc4N=C3C2)cc1 (centres undefined) [7-Chloro-2-(4-methoxy-phenyl)-2,3-dihydro-1H,10H-phenothiazin-4-one]",5.00
11,"O=C1CC(c2ccccc2)CC2=Nc3ccc(Cl)cc3SC12 (centres undefined) [7-Chloro-2-phenyl-2,3-dihydro-1H,10H-phenothiazin-4-one]",5.00
12,"CC1(C)CC(=O)C2C(=Nc3ccc(F)cc3S2(=O)=O)C1 (centres undefined) [7-Fluoro-2,2-dimethyl-5,5-dioxo-2,3,5,10-tetrahydro-1H-5lambda*6*-phenothiazin-4-one]",5.30
13,"COc1cccc(C2CC(=O)C3Sc4cc(F)ccc4N=C3C2)c1 (centres undefined) [7-Fluoro-2-(3-methoxy-phenyl)-2,3-dihydro-1H,10H-phenothiazin-4-one]",4.70
14,"O=C1CC(c2ccccc2)CC2=Nc3ccc(F)cc3SC12 (centres undefined) [7-Fluoro-2-phenyl-2,3-dihydro-1H,10H-phenothiazin-4-one]",4.70

# — BindingDB's records for doi:10.1021/jm970266p (Universidad Central De Venezuela, 1997)
